Data from publication PMC10975593 (ACS Omega, 2024).
Where two headings read alike, the source gives them in different places.

Tests used:
UO-31 = assay: NCI 60-cell line screen; type: cell-based, human
Outline: (§1)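 Test compounds were submitted to the National Cancer Institute and run under NCI's standard 60-cell-line protocols. Read-outs were taken from percent-growth versus log-concentration curves.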

A549 cancer cell line = assay: MTT assay; type: cell-based; settings: Homo sapiens, A549, 72 h
Outline: (§2)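 A549 in DMEM and MCF-7 in RPMI, each with 10% heat-inactivated FBS, 1% penicillin/streptomycin and 2 mmol/L glutamine at 37 °C, 5% CO2. Seeded at 2000 (A549) or 10,000 (MCF-7) cells/well and attached 24 h. Then 72 h with test compound at varying concentrations. MTT (5 mg/mL stock) added for 4 h at 37 °C, formazan dissolved in DMSO, absorbance read at 450/540 nm. Triplicates in three separate experiments.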

HCT-15 = assay: NCI 60-cell line screen; type: cell-based, human
TK-10 = assay: NCI 60-cell line screen; type: cell-based, human
Outline: as §1

Staphylococcus aureus = assay: Disc diffusion antimicrobial test; type: cell-based; settings: Staphylococcus aureus, 24 h, read-out: zone of inhibition (diameter of inhibition)
Outline: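 Disc diffusion on nutrient agar, test compound at 100 μg/mL with DMSO as solvent. Plates incubated at 37 °C for 24 h after inoculation, then zone of inhibition measured and compared with standards. Controls were DMSO, amoxicillin, ciprofloxacin and tetracycline.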

MOLT-4 = assay: NCI 60-cell line screen; type: cell-based, human
UACC-257 = assay: NCI 60-cell line screen; type: cell-based, human
Outline: as §1

NCI-H322M = assay: NCI 60-cell line screen; type: cell-based, human
HL-60(TB) = settings: leukemia
CAKI-1 = assay: NCI 60-cell line screen; type: cell-based, human
NCI-H460 = assay: NCI 60-cell line screen; type: cell-based, human
COLO 205 = assay: NCI 60-cell line screen; type: cell-based, human
SK-OV-3 = assay: NCI 60-cell line screen; type: cell-based, human
Outline: as §1

PC-3 = assay: NCI 60-cell line screen; type: cell-based, human
Outline: as §1

A549/ATCC = assay: NCI 60-cell line screen; type: cell-based, human
[1] = tested on: MCF-7 and A549 cancer cell lines; assay: MTT assay, range over both cell lines; type: cell-based; settings: read-out: IC50 values, range
Outline: as §2

OVCAR-5 = assay: NCI 60-cell line screen; type: cell-based, human
Outline: as §1

NCI 60 cell line panel = assay: NCI 60-cell line inhibition, range over panel; type: cell-based; settings: Homo sapiens
OVCAR-8 = assay: NCI 60-cell line screen; type: cell-based, human
Outline: as §1

PI3Kγ enzyme = PI3Kγ enzyme (Homo sapiens, UniProt P48736); assay: Adapta universal kinase assay, anti-PI3Kγ activity; type: biochemical
PI3Kγ enzyme, sequence (P48736 whole entry): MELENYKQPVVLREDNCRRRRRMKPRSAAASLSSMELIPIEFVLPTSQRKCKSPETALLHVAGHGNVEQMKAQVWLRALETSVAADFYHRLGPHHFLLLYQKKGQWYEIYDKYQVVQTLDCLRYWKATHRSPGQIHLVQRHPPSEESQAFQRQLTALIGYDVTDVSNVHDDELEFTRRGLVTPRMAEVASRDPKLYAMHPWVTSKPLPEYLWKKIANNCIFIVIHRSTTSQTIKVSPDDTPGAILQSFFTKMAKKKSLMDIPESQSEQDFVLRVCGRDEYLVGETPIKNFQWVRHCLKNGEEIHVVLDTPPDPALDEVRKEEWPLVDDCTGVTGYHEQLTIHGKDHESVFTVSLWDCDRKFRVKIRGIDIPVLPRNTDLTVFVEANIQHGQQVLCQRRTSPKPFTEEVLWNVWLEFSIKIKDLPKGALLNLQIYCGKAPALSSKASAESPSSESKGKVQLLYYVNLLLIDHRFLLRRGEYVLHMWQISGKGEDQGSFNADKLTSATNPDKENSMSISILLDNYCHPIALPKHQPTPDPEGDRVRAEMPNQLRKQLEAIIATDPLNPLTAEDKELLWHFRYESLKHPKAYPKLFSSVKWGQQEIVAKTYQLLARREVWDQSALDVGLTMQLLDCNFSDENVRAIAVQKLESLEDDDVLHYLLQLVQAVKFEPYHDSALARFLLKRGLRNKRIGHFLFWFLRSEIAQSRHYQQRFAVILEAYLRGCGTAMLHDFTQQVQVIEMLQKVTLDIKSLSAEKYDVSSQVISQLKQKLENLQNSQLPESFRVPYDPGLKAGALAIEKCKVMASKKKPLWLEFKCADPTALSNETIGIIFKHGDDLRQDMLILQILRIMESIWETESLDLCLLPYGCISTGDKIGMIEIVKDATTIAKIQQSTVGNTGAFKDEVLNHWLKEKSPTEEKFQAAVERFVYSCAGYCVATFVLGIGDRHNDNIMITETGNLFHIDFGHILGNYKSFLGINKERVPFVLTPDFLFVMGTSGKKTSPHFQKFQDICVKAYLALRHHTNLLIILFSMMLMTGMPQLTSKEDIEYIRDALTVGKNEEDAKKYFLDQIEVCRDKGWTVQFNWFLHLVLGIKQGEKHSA
Outline: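 Adapta ADP-detection TR-FRET immunoassay with test compound at 100 μM. The kinase reaction runs 60 min. It is then stopped by a detection solution of EDTA, europium-labelled anti-ADP antibody and Alexa Fluor 647-labelled ADP tracer. ADP formed displaces the tracer and lowers the TR-FRET signal. ADP formation is calculated from the emission ratio.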

LOX IMVI = assay: NCI 60-cell line screen; type: cell-based, human
SW-620 = assay: NCI 60-cell line screen; type: cell-based, human
Outline: as §1

HT29 = assay: NCI 60-cell line screen; type: cell-based, human
HCC-2998 = assay: NCI 60-cell line screen; type: cell-based, human

O=C(CN1CCN(CC(=O)Nc2nc3ccccc3s2)CC1)Nc1ccc([N+](=O)[O-])cc1 [OMS14, N-(benzo[d]thiazol-2-yl)-2-(4-(2-((4-nitrophenyl)amino)-2-oxoethyl)piperazin-1-yl)acetamide]
GI50 (UO-31; Homo sapiens, UO-31): 1.3 µM | IC50 (UO-31; Homo sapiens, UO-31): 2.5 µM | CC50 (UO-31; Homo sapiens, UO-31, read-out: LC50): 8.5 µM | TGI (UO-31; UO-31, renal cancer): 3.3 µM | IC50 (A549 cancer cell line): 26.1 µM | inhibition at 100 µM (A549 cancer cell line; read-out: experimental % of inhibition on A549 cancer cell line): 90.6% | TGI (HCT-15; HCT-15, colon cancer): 3.7 µM | GI50 (HCT-15; Homo sapiens, HCT-15): 1.7 µM | IC50 (HCT-15; Homo sapiens, HCT-15): 2.8 µM | CC50 (HCT-15; Homo sapiens, HCT-15, read-out: LC50): 7.9 µM | GI50 (TK-10; Homo sapiens, TK-10): 2.2 µM | IC50 (TK-10; Homo sapiens, TK-10): 6.2 µM | CC50 (TK-10; Homo sapiens, TK-10, read-out: LC50): > 100 µM | TGI (TK-10; TK-10, renal cancer): 7.1 µM | zone of inhibition at 100 µg/mL (Staphylococcus aureus): 15 mm | GI50 (MOLT-4; Homo sapiens, MOLT-4): 1.1 µM | IC50 (MOLT-4; Homo sapiens, MOLT-4): 2.5 µM | CC50 (MOLT-4; Homo sapiens, MOLT-4, read-out: LC50): > 100 µM | TGI (MOLT-4; MOLT-4, leukemia): 9.5 µM | GI50 (UACC-257; Homo sapiens, UACC-257): 2.1 µM | IC50 (UACC-257; Homo sapiens, UACC-257): 4.2 µM | CC50 (UACC-257; Homo sapiens, UACC-257, read-out: LC50): 11.7 µM | TGI (UACC-257; UACC-257, melanoma): 4.7 µM | GI50 (NCI-H322M; Homo sapiens): 1.9 µM | IC50 (NCI-H322M; Homo sapiens): 3.7 µM | CC50 (NCI-H322M; Homo sapiens, read-out: LC50): 40.7 µM | TGI (NCI-H322M; non-small cell lung cancer): 5.5 µM | TGI (HL-60(TB)): 7.6 µM | TGI (CAKI-1; CAKI-1, renal cancer): 3.6 µM | GI50 (CAKI-1; Homo sapiens, CAKI-1): 0.9 µM | IC50 (CAKI-1; Homo sapiens, CAKI-1): 2 µM | CC50 (CAKI-1; Homo sapiens, CAKI-1, read-out: LC50): 16.2 µM | GI50 (NCI-H460; Homo sapiens, NCI-H460): 1.3 µM | IC50 (NCI-H460; Homo sapiens, NCI-H460): 1.8 µM | CC50 (NCI-H460; Homo sapiens, NCI-H460, read-out: LC50): 21.9 µM | TGI (NCI-H460; NCI-H460, non-small cell lung cancer): 4.1 µM | TGI (COLO 205; COLO 205, colon cancer): 2.2 µM | GI50 (COLO 205; Homo sapiens, COLO 205): 1 µM | IC50 (COLO 205; Homo sapiens, COLO 205): 1.7 µM | CC50 (COLO 205; Homo sapiens, COLO 205, read-out: LC50): 5 µM | GI50 (SK-OV-3; Homo sapiens, SK-OV-3): 2.2 µM | IC50 (SK-OV-3; Homo sapiens, SK-OV-3): 6.6 µM | CC50 (SK-OV-3; Homo sapiens, SK-OV-3, read-out: LC50): > 100 µM | TGI (SK-OV-3; SK-OV-3, ovarian cancer): 8.1 µM | GI50 (PC-3; Homo sapiens, PC-3): 3 µM | IC50 (PC-3; Homo sapiens, PC-3): 4.4 µM | CC50 (PC-3; Homo sapiens, PC-3, read-out: LC50): > 100 µM | TGI (PC-3; PC-3, prostate cancer): 20.9 µM | TGI (A549/ATCC; A549/ATCC, non-small cell lung cancer): 4.6 µM | GI50 (A549/ATCC; Homo sapiens, A549): 1.9 µM | IC50 (A549/ATCC; Homo sapiens, A549): 3.2 µM | CC50 (A549/ATCC; Homo sapiens, A549, read-out: LC50): > 100 µM | IC50 [1]: 22.1 to 61 µM | GI50 (OVCAR-5; Homo sapiens, OVCAR-5): 1.5 µM | IC50 (OVCAR-5; Homo sapiens, OVCAR-5): 3.2 µM | CC50 (OVCAR-5; Homo sapiens, OVCAR-5, read-out: LC50): 57.5 µM | TGI (OVCAR-5; OVCAR-5, ovarian cancer): 4.8 µM | GI50 (NCI 60 cell line panel; read-out: GI50, range over cell lines): 0.66 to 3.02 µM | IC50 (NCI 60 cell line panel; read-out: IC50, range over cell lines): 0.81 to 9.1 µM | GI50 (OVCAR-8; Homo sapiens, OVCAR-8): 1.4 µM | IC50 (OVCAR-8; Homo sapiens, OVCAR-8): 2.4 µM | CC50 (OVCAR-8; Homo sapiens, OVCAR-8, read-out: LC50): > 100 µM | TGI (OVCAR-8; OVCAR-8, ovarian cancer): 4.3 µM | inhibition at 100 µM (PI3Kγ enzyme; read-out: % of inhibition (mean) against PI3Kγ enzyme): 19% | inhibition at 100 µM (PI3Kγ enzyme; read-out: % of inhibition against PI3Kγ enzyme, point 1): 15% | inhibition at 100 µM (PI3Kγ enzyme; read-out: % of inhibition against PI3Kγ enzyme, point 2): 24% | GI50 (LOX IMVI; Homo sapiens): 1.6 µM | IC50 (LOX IMVI; Homo sapiens): 2.8 µM | CC50 (LOX IMVI; Homo sapiens, read-out: LC50): 6.2 µM | TGI (LOX IMVI; melanoma): 3.2 µM | GI50 (SW-620; Homo sapiens, SW-620): 0.8 µM | IC50 (SW-620; Homo sapiens, SW-620): 1.1 µM | CC50 (SW-620; Homo sapiens, SW-620, read-out: LC50): 87.1 µM | TGI (SW-620; SW-620, colon cancer): 5.9 µM | TGI (HT29; HT29, colon cancer): 3.6 µM | GI50 (HT29; Homo sapiens, HT-29): 1.3 µM | IC50 (HT29; Homo sapiens, HT-29): 2.1 µM | CC50 (HT29; Homo sapiens, HT-29, read-out: LC50): 10.2 µM | TGI (HCC-2998; HCC-2998, colon cancer): 3.9 µM | GI50 (HCC-2998; Homo sapiens, HCC 2998): 1.7 µM | IC50 (HCC-2998; Homo sapiens, HCC 2998): 3.1 µM | CC50 (HCC-2998; Homo sapiens, HCC 2998, read-out: LC50): 8.9 µM
